HSV augment = HSV replication enhancement | HSV replication augmentation in cells, fold increase | maximum fold increase | 220,000 tested, 0.005% active | AID 1956; in the data active = maximum fold increase above about 1.5; inconclusive = no clear call, values can overlap the other calls; tested in PC3 cells
Autophagy mod = alters autophagy in cells. calls only at 10 µM (by protocol). 190,000 tested, 0.98% active. MEF GFP-LC3 puncta imaging; test concentration mostly 10 µM;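 active = percentage of spot-positive cells more than 3 SD above its plate mean, without a fluorescence outlier flag or 80% toxicity; inconclusive = no clear call, values can overlap the other calls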;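 also: spot-positive cell cutoff set from DMSO-treated cells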
zVAD death inh = L929 zVAD cell death inhibition; 220,000 tested, 0.38% active; AID 1377; viability rescue, % at 10 µM; L929 zVAD necroptosis rescue, ATP luminescence, 24 h; with zVAD 60 µM;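 active = activation, scaled between plate controls, above about 75%, limit read from the data; inactive = activation under that limit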;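 also: 0% = zVAD with DMSO and 100% = DMSO alone without zVAD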
Furin inhibitor = blocks human furin protease activity. 220,000 tested, 0.061% active. inhibition, % at 20 µM or 30 µM. purified furin, fluorogenic substrate cleavage. P09958; in the data active = inhibition above about 25%
Target sequence (P09958 108-714 limits assumed): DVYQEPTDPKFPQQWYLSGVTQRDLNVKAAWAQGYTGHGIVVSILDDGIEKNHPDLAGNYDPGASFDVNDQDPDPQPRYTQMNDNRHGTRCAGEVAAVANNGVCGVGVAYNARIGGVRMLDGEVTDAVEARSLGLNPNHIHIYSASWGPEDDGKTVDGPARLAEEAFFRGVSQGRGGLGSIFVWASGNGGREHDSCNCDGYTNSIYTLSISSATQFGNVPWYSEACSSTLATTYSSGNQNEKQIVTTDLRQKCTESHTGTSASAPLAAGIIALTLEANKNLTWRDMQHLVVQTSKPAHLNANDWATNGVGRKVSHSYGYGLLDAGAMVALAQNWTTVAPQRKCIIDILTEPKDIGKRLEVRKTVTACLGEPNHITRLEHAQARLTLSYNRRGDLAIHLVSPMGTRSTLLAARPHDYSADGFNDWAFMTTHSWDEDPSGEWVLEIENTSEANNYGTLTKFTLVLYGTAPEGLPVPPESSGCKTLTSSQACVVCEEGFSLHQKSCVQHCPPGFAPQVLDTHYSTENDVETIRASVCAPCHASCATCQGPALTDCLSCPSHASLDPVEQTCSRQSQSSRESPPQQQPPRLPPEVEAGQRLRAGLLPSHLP
TNF death inh = TNF-alpha cell death inhibition in Jurkat FADD-/- cells; Jurkat FADD-/- TNF necroptosis rescue, ATP luminescence, 24 h; 0 = TNF only, 100 = no-TNF cells; activation (protection from cell death), % at 10 µM; 220,000 tested, 0.068% active;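 active = activation, meaning protection from cell death, of at least 50% relative to plate controls; inactive = activation below 50%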;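 also: necroptosis triggered by 40 ng/mL TNF-alpha added together with compound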
Dynein cargo inh = dynein cargo transport inhibition | z-score, hits read low | 220,000 tested, 0.47% active | 3617.4 mouse cells, GR-EGFP nuclear translocation imaging; test concentration mostly 20 µM; stimulated with dexamethasone, 1 µM; hits give low values;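 active = plate z-score of nuclear minus cytoplasmic receptor signal below a set negative limit, without overly bright fluorescence or cell loss, cut at about -3.5 in these data, passing the limit was not always enough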;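 also: z-score of nuclear minus cytoplasmic ring GR-EGFP intensity difference per well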
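medium = tetracycline-free induction medium containing charcoal-stripped FBS | also added = 1.0 µM final dexamethasone stimulus | schedule = 48 h induction, 1 h compound, 30 min dex at 37 °C | technique = fixed, Hoechst-stained cells imaged at 10x for EGFP | measure = GR-EGFP nuclear translocation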
Dynein inh conf = dynein cargo transport inhibition, confirmation; shares compounds with Dynein cargo inh; 3617.4 GR-EGFP nuclear translocation imaging, dexamethasone-induced; calls only at 20 µM; 1,000 tested, 69% active; AID 463116;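 active = inhibition of receptor movement into the nucleus at or above a set limit in both runs, with normal cell brightness and cell count; inconclusive = limit reached in only one run, brightness and count normal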;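 also: dexamethasone at 1 µM final in well for 30 min; nuclear minus cytoplasmic GR-EGFP mean intensity difference in channel 2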
* marks the source's active call; other numbers are inactive results; i = inactive; u = inconclusive; x = not tested or not shown; + = active, no number. This is a sample that favours compounds with a hit; in the whole collection about 1.8% have one here.

SMILES | HSV augment | Autophagy mod | zVAD death inh | Furin inhibitor | TNF death inh | Dynein cargo inh | Dynein inh conf
CCN(CC)CCN(Cc1cc2ccc(C)c(C)c2[nH]c1=O)C(=S)NCc1ccco1 | i | i | -3 | -14 | -2 | -1 | x
CS(=O)(=O)c1nc(-c2ccc(Br)cc2)cc(-c2ccccc2)c1C#N | i | + | 34 | -9 | -20 | -6* | +
COc1cc(/C=C/C(=O)OCC(=O)NCc2cccs2)ccc1OCC#N | i | i | 1 | -12 | 2 | -0.81 | x
CNC(=O)COC(=O)c1ccccc1C(=O)c1ccc(Cl)c([N+](=O)[O-])c1 | i | i | 48 | -29 | -14 | -4.3* | +
Cc1ccc(C2=NOC(=O)/C2=C\C=C\c2ccccc2)cc1 | i | i | -1 | -28 | -3 | -5.6* | +
Nc1ccc2c3c(cccc13)C(=O)N(c1ccccc1)C2=O | u | i | 0 | -30 | 0 | -5* | +
COCCCNc1nc2c(-c3ccc(Cl)cc3)nnn2c2ccccc12 | x | i | x | -29 | -1 | -4.2* | i
O=[N+]([O-])c1cccc(-c2ccc(/C=N/Nc3nc(N4CCCCC4)nc(N4CCCCC4)n3)o2)c1 | i | i | 3 | -14 | -4 | 1.2 | x
COc1ccccc1NS(=O)(=O)c1cc([N+](=O)[O-])ccc1N/N=C/c1c(C)[nH]c2ccccc12 | u | i | 0 | -2 | -3 | -4.9 | i
CCOC(=O)C1=NN(C(=O)COc2ccccc2)C(O)(c2ccc(Br)cc2)C1 (stereo not given) | i | i | 16 | -1 | 0 | 0.15 | x
Cc1cc(Oc2ccc(-c3ccccc3)cc2)n2ncnc2n1 | i | i | 0 | -16 | -5 | -4.7* | +
COc1ccc(Cn2c(-c3ccc(C)cc3)c[n+]3ccccc23)cc1 | i | i | 0 | -16 | -3 | -0.84 | x
OC(CNCc1ccc(F)cc1)(c1ccc(F)cc1)c1ccc(F)cc1 | i | i | 1 | -18 | 2 | x | x
CC1=NN(c2ccccc2)C(=O)/C1=C/C=C/c1ccccc1 | i | i | 0 | -19 | -9 | -5.8* | +
CC(=O)Cn1ncc(Br)c(Br)c1=O | i | + | 12 | -19 | -15 | -4.6* | +
COc1ccc(-c2cccc([C@H]3[C@@H]4C=CCC[C@@]4(C)C(=O)N3Cc3ccccc3)c2)cc1 | i | x | 1 | -15 | -1 | -3.6* | +
CC(C)CC(=O)N1CC(C)N(C(=O)CC(C)C)CC1C (stereo not given) | i | i | 0 | -18 | 1 | 1 | x
Cc1ncoc1C(=O)Nc1ncc([N+](=O)[O-])s1 | i | i | 0 | 1 | -1 | -0.38 | x
CCOC(=O)c1nc2sc3c(c2c(=O)n1C(C)C(=O)OCC)CCCC3 (stereo not given) | i | i | 1 | -103 | 0 | -1.1 | x
CCC(=O)Nc1cccc(C(=O)/C=C/c2ccc(F)cc2)c1 | i | i | -1 | -23 | -10 | -4.8* | +
Cc1cccc(-n2nnc3c(=O)n(Cc4ccccn4)cnc32)c1 | i | i | 2 | -12 | 0 | 0.29 | x
O=C(N/N=C/c1ccc(N2CCCCC2)o1)c1ccccc1 | i | i | 0 | -13 | 2 | -3.8* | i
O=C1CSC(=S)N1Cc1cccnc1 | i | i | -1 | -14 | -11 | -4.6* | i
Cc1cc(NC(=O)c2coc(=O)c(Br)c2)ccc1C(C)C | i | x | -1 | -19 | -28 | -5.4* | +
Nc1nc(-c2ccc(F)cc2)cc(C(F)(F)F)n1 | i | i | 0 | -24 | -5 | 0.29 | x
SMILES | HSV augment | Autophagy mod | zVAD death inh | Furin inhibitor | TNF death inh | Dynein cargo inh | Dynein inh conf
O=C(CCc1ccccc1)n1nc(-c2ccccc2)nc1NCc1ccco1 | i | i | 0 | -9 | -1 | -1.4 | x
COc1ccccc1-c1nnc(SCC(=O)NC2CCS(=O)(=O)C2)n1CCc1ccccc1 (stereo not given) | i | i | 2 | -24 | 1 | 0.71 | x
CCCCNc1c2c3c(cccc3n(C)c1=O)C(=O)c1ccccc1-2 | x | i | -1 | -13 | -7 | -5.1* | +
Cc1nc2cc(Nc3ccncc3)ccc2s1 | i | i | 4 | -10 | 2 | 0.25 | x
COc1ccc(CCNC(=O)CO/N=C/c2cc3c(cc2Br)OCO3)cc1OC | i | i | 2 | -26 | 3 | -0.56 | x
O=C(/C=C/c1ccc(F)cc1)c1cc(Br)ccc1O | i | x | -1 | -14 | -9 | -3.8* | +
O=S1(=O)C=C(SCc2ccc(F)cc2)Nc2ccccc21 | i | i | 1 | -15 | 1 | 0.63 | x
Cc1ccc(C(=O)NNC(=O)/C=C\C(=O)O)cc1 | i | x | 0 | 4 | 1 | -0.015 | x
Nc1[nH]ncc1N=Nc1ccc(Cl)cc1 | i | i | 0 | 1 | -7 | -0.31 | x
CCC1Oc2ccc(C)cc2N(CC(=O)N(Cc2cccnc2)Cc2ccc(C)o2)C1=O (stereo not given) | i | i | 0 | -23 | -2 | -3.7* | u
Cc1ccc(N(C(=O)CCl)C(C(=O)NC2CCCCC2)c2cccnc2)cc1C (stereo not given) | i | + | 4 | -10 | -13 | -4.1* | +
O=C1/C(=C/c2cccnc2)CCc2c1[nH]c1ccccc21 | i | i | 13 | -9 | -1 | -0.56 | x
CN1CCN(Cc2nc3ccccc3c(=O)n2Cc2nc(-c3ccc([N+](=O)[O-])cc3)cs2)CC1 | i | i | 0 | -7 | -7 | -3.7* | i
COc1ccc(C2C(C(=O)c3ccccc3)N3c4ccccc4C=CC3C2[N+](=O)[O-])cc1 (stereo not given) | i | i | 6 | -6 | -7 | -0.82 | x
O=c1cc(C(F)(F)F)oc2c1ccc1ccccc12 | i | i | -1 | -23 | -2 | -0.68 | x
O=C(O)c1ccc(NC2=C/C(=N/S(=O)(=O)c3ccccc3)c3ccccc3C2=O)cc1 | i | i | 7 | 11 | -10 | -4.2* | +
CCCCC(=O)Nc1nc2ccc3nc(C)sc3c2s1 | i | i | 46 | -14 | 7 | 0.13 | x
CCCNC(=O)Cn1c(=O)/c(=C\c2ccc(-c3ccc([N+](=O)[O-])cc3)o2)s/c1=C\C(=O)C(C)(C)C | u | u | 3 | 1 | 0 | -4.9 | +

Compound activity from PubChem.
